Assay results gathered from unrelated publications.
Protocols differ between the studies behind these lines.
Target: Serine/threonine-protein kinase 36 (STK36, Homo sapiens, UniProt Q9NRP7)
Residues used in one study (Q9NRP7 1-1315): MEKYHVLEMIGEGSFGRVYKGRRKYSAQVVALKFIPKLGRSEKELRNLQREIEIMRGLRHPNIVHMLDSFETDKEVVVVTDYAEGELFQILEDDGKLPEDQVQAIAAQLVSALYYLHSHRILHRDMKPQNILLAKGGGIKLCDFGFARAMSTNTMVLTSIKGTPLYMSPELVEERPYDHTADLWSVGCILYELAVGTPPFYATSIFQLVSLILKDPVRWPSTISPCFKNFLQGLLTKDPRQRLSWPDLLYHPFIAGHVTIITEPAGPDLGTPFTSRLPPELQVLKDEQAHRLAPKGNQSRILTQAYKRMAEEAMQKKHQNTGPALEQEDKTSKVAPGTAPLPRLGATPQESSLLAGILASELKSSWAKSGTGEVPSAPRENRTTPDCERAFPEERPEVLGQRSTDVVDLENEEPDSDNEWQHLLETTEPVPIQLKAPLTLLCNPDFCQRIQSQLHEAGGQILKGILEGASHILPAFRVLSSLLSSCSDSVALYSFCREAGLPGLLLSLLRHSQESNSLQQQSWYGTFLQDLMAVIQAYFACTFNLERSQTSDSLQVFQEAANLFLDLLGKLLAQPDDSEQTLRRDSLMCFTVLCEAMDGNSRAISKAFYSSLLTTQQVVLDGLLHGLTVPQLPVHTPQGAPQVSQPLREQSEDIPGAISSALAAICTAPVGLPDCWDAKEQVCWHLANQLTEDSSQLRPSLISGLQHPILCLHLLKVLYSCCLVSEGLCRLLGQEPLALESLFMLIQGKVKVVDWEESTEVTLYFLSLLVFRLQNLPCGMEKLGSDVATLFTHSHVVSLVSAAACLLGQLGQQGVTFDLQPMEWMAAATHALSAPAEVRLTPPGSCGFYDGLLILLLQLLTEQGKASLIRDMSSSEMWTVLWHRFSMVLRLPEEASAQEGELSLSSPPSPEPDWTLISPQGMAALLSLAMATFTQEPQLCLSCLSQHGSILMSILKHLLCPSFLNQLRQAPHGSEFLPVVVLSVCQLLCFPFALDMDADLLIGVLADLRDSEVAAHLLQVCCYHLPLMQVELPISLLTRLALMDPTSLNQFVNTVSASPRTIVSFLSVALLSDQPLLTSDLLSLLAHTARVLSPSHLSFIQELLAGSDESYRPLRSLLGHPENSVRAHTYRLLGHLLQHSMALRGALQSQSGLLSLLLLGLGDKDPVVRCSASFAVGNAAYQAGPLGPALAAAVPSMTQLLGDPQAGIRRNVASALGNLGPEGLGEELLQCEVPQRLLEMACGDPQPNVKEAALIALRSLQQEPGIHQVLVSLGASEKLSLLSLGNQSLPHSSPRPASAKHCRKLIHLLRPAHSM

Compound	assay	setting	remaining binding
FC(F)(F)Oc1cccc(-c2cnc3ccc(-c4ccncc4)nn23)c1	binding, competition with immobilised ligand	5 µM	95%
O=C(c1ccc(Nc2ncc(Cl)c(-c3ccc(Cl)s3)n2)cc1)N1CCC(N2CCCC2)CC1	binding, competition with immobilised ligand	1 µM	3.9%
COc1cnc(Nc2cccc(S(N)(=O)=O)c2)nc1N1CCN(c2ccccc2)C(=O)C1	binding, competition with immobilised ligand	1 µM	100%
Cc1c[nH]c2nccc(Oc3c(F)cc(Nc4cc(Cl)nc(N)n4)cc3F)c12	cell-free assay, competition with immobilised ligand	0.1 µM	85%
O=C(c1ccc(Nc2nccc(-c3cc4ccccc4s3)n2)cc1)N1CCC(N2CCCC2)CC1	binding, competition with immobilised ligand	1 µM	11%
c1cncc(-c2cccc(Nc3nccc(NC4CCCCC4)n3)c2)c1	binding, competition with immobilised ligand	10 µM	49%
N[C@@H]1CCN(c2nccc(-c3cnn4ncccc34)n2)C1	binding	1 µM	77%
O=C(Nc1c[nH]nc1C(=O)NC1CCNCC1)c1cc(F)cc(F)c1	binding, competition with immobilised ligand	1 µM	100%
CO[C@H]1CC[C@H](CNc2ccc(S(=O)(=O)NC(=O)c3ccc(N4CCN(CC5=C(c6ccc(Cl)cc6)CC(C)(C)CC5)CC4)cc3Oc3cnc4[nH]ccc4c3)cc2[N+](=O)[O-])CC1	cell-free assay, competition with immobilised ligand	1 µM	71%
c1cnn2ncc(-c3ccnc(N4CCC45COC5)n3)c2c1	binding	1 µM	76%
COc1cnc(Nc2cccc(S(N)(=O)=O)c2)nc1N1CCN(c2ccccc2)CC1	binding, competition with immobilised ligand	1 µM	88%
C[C@@H](c1ccc(-n2cnc3c(N)ncnc32)cc1)N1CCc2nn(C)c(Cc3ccccc3)c2C1=O	binding, competition with immobilised ligand	0.1 µM	67%
CN(C)c1ncc(F)c(-c2cnn3ncccc23)n1	binding	1 µM	100%
CN1CCN(c2cnc3c(C4CCN(C(=O)c5ccc(OC(F)(F)F)cc5N)CC4)ncnc3c2)CC1	cell-free assay, competition with immobilised ligand	1 µM	75%
F[C@@H]1CCN(c2nccc(-c3cnn4ncccc34)n2)C1	binding	1 µM	90%
Cc1nc(N2CC[C@@H](O)C2)ncc1-c1cc(C(F)(F)F)cc2[nH]ncc12	binding, competition with immobilised ligand	1 µM	100%
CN(CCCC(F)(F)F)c1nccc(-c2cnn3ncccc23)n1	binding	1 µM	92%
O=C(NCCCN1CCOCC1)c1ccc(Nc2ncc(Cl)c(-c3ccc(Cl)s3)n2)cc1	binding, competition with immobilised ligand	1 µM	6.2%
COc1cccc(CNC(=O)c2nc3scc(COCc4ccc(C(=O)O)cc4)c3c(=O)[nH]2)c1	cell-free assay, competition with immobilised ligand	1 µM	100%
CN(c1nccc(-c2cnn3ncccc23)n1)C1CC1	binding	1 µM	100%
CCC(=O)N[C@@H]1CC[C@H](C(=O)N(C)c2ccc(-c3nc4ccccc4o3)cc2)C1	cell-free assay, competition with immobilised ligand	1 µM	82%
C[C@H]1CCN(c2nccc(-c3cnn4ncccc34)n2)C1	binding	1 µM	100%
